In ChEMBL document CHEMBL2375304, “Synthesis and anticancer activity of novel 2-pyridyl hexahyrocyclooctathieno[2,3-d]pyrimidine derivatives” (2013):

Columns and labels:
Format in all cases: functional
[1] = tested on: IGROV-1; assay: Growth inhibition of human IGROV1 cells at 10^-5 M after 48 hrs by Sulforhodamine B assay relative to control; conditions: IGROV-1, 48 h, read-out: GI
Method in brief: (§1)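 Single-dose screen at 10⁻⁵ M. Cells are preincubated 24 h at 37 °C in 5% CO2, then exposed to the compound, diluted from a DMSO stock into medium with gentamicin, for 48 h. Adherent cells are fixed with cold TCA (final 10%) and suspension cells with TCA (final 16%). Cells are stained with 0.4% SRB in 1% acetic acid and bound dye is read at 515 nm. Percent growth inhibition is taken against control wells and time-zero plates.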

[2] = tested on: UO-31; assay: Growth inhibition of human UO31 cells at 10^-5 M after 48 hrs by Sulforhodamine B assay relative to control; conditions: UO-31, 48 h, read-out: GI
Method in brief: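 Single-dose stage: compound tested at 10⁻⁵ M in the 49-cell-line panel. Cells grew 24 h at 37 °C, 5% CO₂ before drug addition. Drug stock was in DMSO at 400-fold, diluted in medium with gentamicin. After 48 h exposure, adherent cells were fixed with cold TCA (10% final) and stained with 0.4% SRB in 1% acetic acid. Dye was solubilized in 10 mM Tris, read at 515 nm. Growth percentage was taken relative to untreated control and time-zero plates.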

[3] = tested on: Hs-578T; assay: Growth inhibition of human Hs578T cells at 10^-5 M after 48 hrs by Sulforhodamine B assay relative to control; conditions: read-out: GI; method in brief: as §1
[4] = tested on: LOX IMVI; assay: Growth inhibition of human LOXIMVI cells at 10^-5 M after 48 hrs by Sulforhodamine B assay relative to control; conditions: read-out: GI; method in brief: as §1
[5] = tested on: RPMI-8226; assay: Growth inhibition of human RPMI8226 cells at 10^-5 M after 48 hrs by Sulforhodamine B assay relative to control; conditions: RPMI-8226, 48 h, read-out: GI
Method in brief: (§2)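 Single-dose primary screen at 10⁻⁵ M across 49 lines. Cells were plated 24 h beforehand, with a TCA-fixed time-zero plate, then exposed 48 h at 37 °C, 5% CO2. Cells were fixed with cold TCA, stained with SRB and read at 515 nm. Percent growth was calculated against time-zero and untreated-control absorbances.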

[6] = tested on: SW-620; assay: Growth inhibition of human SW620 cells at 10^-5 M after 48 hrs by Sulforhodamine B assay relative to control; conditions: SW-620, 48 h, read-out: GI; method in brief: as §2
[7] = tested on: SF-295; assay: Growth inhibition of human SF295 cells at 10^-5 M after 48 hrs by Sulforhodamine B assay relative to control; conditions: SF-295, 48 h, read-out: GI; method in brief: as §2
[8] = tested on: HCT-116; assay: Growth inhibition of human HCT116 cells at 10^-5 M after 48 hrs by Sulforhodamine B assay relative to control; conditions: HCT-116, 48 h, read-out: GI; method in brief: as §1
[9] = tested on: RXF 393; assay: Growth inhibition of human RXF393 cells at 10^-5 M after 48 hrs by Sulforhodamine B assay relative to control; conditions: RXF 393, 48 h, read-out: GI; method in brief: as §2
[10] = tested on: SF-268; assay: Growth inhibition of human SF268 cells at 10^-5 M after 48 hrs by Sulforhodamine B assay relative to control; conditions: SF-268, 48 h, read-out: GI; method in brief: as §2
[11] = tested on: OVCAR-4; assay: Growth inhibition of human OVCAR4 cells after 48 hrs by Sulforhodamine B assay; conditions: OVCAR-4, 48 h
Method in brief: (§3)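 Cells were preincubated 24 h at 37 °C, 5% CO2, and a time-zero plate was TCA-fixed. Five concentrations were made by serial dilution from a DMSO stock (400-fold the top concentration) and incubated 48 h. Adherent cells were fixed with 10% final TCA and suspension cells with 16%. Plates were stained with 0.4% SRB and read at 515 nm. GI50 is the concentration giving 50% reduction in net protein increase versus control.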

[12] = tested on: UACC-257; assay: Growth inhibition of human UACC257 cells after 48 hrs by Sulforhodamine B assay; conditions: UACC-257, 48 h
Method in brief: (§4)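 Five-concentration stage in the […]-cell-line panel, using 10-fold or ½-log serial dilutions made from a DMSO stock (400-fold). Cells were preincubated 24 h at 37 °C, then drug-exposed 48 h. A time-zero plate was fixed with TCA at dosing, adherent cells were fixed with cold TCA (10% final), and protein was stained with SRB, absorbance 515 nm. GI50 was where [(Ti−Tz)/(C−Tz)]×100 = 50, from the percent growth vs log concentration plot, expressed as log10 GI50.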

[13] = tested on: PC-3; assay: Growth inhibition of human PC3 cells after 48 hrs by Sulforhodamine B assay; conditions: PC-3, 48 h; method in brief: as §3
[14] = tested on: SK-OV-3; assay: Growth inhibition of human SKOV3 cells after 48 hrs by Sulforhodamine B assay; conditions: SK-OV-3, 48 h; method in brief: as §3
[15] = tested on: NCI-H522; assay: Growth inhibition of human NCI-H522 cells after 48 hrs by Sulforhodamine B assay; conditions: NCI-H522, 48 h; method in brief: as §3
[16] = tested on: T47D; assay: Growth inhibition of human T47D cells after 48 hrs by Sulforhodamine B assay; method in brief: as §3
[17] = tested on: HOP-92; assay: Growth inhibition of human HOP92 cells after 48 hrs by Sulforhodamine B assay; conditions: HOP-92, 48 h
Method in brief: (§5)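 Five-concentration SRB assay using 10-fold or ½-log serial dilutions from a DMSO stock. Exposure is 48 h at 37 °C in 5% CO2 after 24 h preincubation. TCA fixation is followed by SRB staining and a reading at 515 nm. Percentage growth is computed from time-zero, control and treated absorbances. GI50 is the concentration where [(Ti−Tz)/(C−Tz)]×100 = 50, read from the plot against log concentration.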

[18] = tested on: CAKI-1; assay: Growth inhibition of human CAKI-1 cells after 48 hrs by Sulforhodamine B assay; conditions: CAKI-1, 48 h; method in brief: as §5
[19] = tested on: SR; assay: Growth inhibition of human SR cells after 48 hrs by Sulforhodamine B assay; method in brief: as §3
[20] = tested on: SK-MEL-5; assay: Growth inhibition of human SK-MEL-5 cells after 48 hrs by Sulforhodamine B assay; conditions: SK-MEL-5, 48 h; method in brief: as §3
[21] = tested on: U-251; assay: Growth inhibition of human U251 cells after 48 hrs by Sulforhodamine B assay; conditions: U-251, 48 h; method in brief: as §4
[22] = Growth inhibition of human NCI-ADR-RES cells after 48 hrs by Sulforhodamine B assay; method in brief: as §3
[23] = tested on: A498; assay: Growth inhibition of human A498 cells after 48 hrs by Sulforhodamine B assay; conditions: A498, 48 h; method in brief: as §5
[24] = tested on: HCT-116; assay: Growth inhibition of human HCT116 cells after 48 hrs by Sulforhodamine B assay; conditions: HCT-116, 48 h; method in brief: as §5
[25] = tested on: SR; assay: Growth inhibition of human SR cells at 10^-5 M after 48 hrs by Sulforhodamine B assay relative to control; conditions: read-out: GI; method in brief: as §2
[26] = tested on: HOP-92; assay: Growth inhibition of human HOP92 cells at 10^-5 M after 48 hrs by Sulforhodamine B assay relative to control; conditions: HOP-92, 48 h, read-out: GI; method in brief: as §1
[27] = tested on: SNB-19; assay: Growth inhibition of human SNB19 cells after 48 hrs by Sulforhodamine B assay; conditions: SNB-19, 48 h; method in brief: as §3
[28] = tested on: SF-295; assay: Growth inhibition of human SF295 cells after 48 hrs by Sulforhodamine B assay; conditions: SF-295, 48 h; method in brief: as §3
[29] = tested on: Malme-3M; assay: Growth inhibition of human MALME-3M cells after 48 hrs by Sulforhodamine B assay; method in brief: as §5

Compound	inhibition of growth at 10 µM [1] [%]	inhibition of growth at 10 µM [2] [%]	inhibition of growth at 10 µM [3] [%]	inhibition of growth at 10 µM [4] [%]	inhibition of growth at 10 µM [5] [%]	inhibition of growth at 10 µM [6] [%]	inhibition of growth at 10 µM [7] [%]	inhibition of growth at 10 µM [8] [%]	inhibition of growth at 10 µM [10] [%]	GI50 [11] [µM]	GI50 [12] [µM]	GI50 [13] [µM]	GI50 [14] [µM]	GI50 [15] [µM]	GI50 [16] [µM]	GI50 [17] [µM]	GI50 [18] [µM]	GI50 [19] [µM]	GI50 [20] [µM]	GI50 [23] [µM]	other results
COc1ccc(N2CCN(c3nc(-c4ccncc4)nc4sc5c(c34)CCCCCC5)CC2)cc1	3.43	11.1	-5.59	8.33	28.8	1.53	11.5	23.3	2.5	–	–	–	–	–	–	–	–	–	–	–	inhibition of growth at 10 µM [9]: 17.2%
COc1ccc(N2CCN(c3nc(-c4ccccn4)nc4sc5c(c34)CCCCCC5)CC2)cc1	–	–	–	–	–	–	–	–	–	8.51	7.24	3.31	> 100	18.6	6.31	3.24	5.37	3.16	2.82	3.31	GI50 [21]: 4.27 µM; GI50 [22]: 4.79 µM; GI50 [24]: 3.24 µM
c1ccc(N2CCN(c3nc(-c4ccncc4)nc4sc5c(c34)CCCCCC5)CC2)cc1	0.86	16.1	-12.9	0	3.42	-9.11	6.51	-3.45	-1.33	–	–	–	–	–	–	–	–	–	–	–	inhibition of growth at 10 µM [25]: 5.99%; inhibition of growth at 10 µM [9]: 0.87%; inhibition of growth at 10 µM [26]: 33.3%
c1ccc(N2CCN(c3nc(-c4ccccn4)nc4sc5c(c34)CCCCCC5)CC2)cc1	62.9	55.8	6.17	42.2	57.5	24	54.8	80.5	20.4	–	–	–	–	–	–	–	–	–	–	–	inhibition of growth at 10 µM [9]: 32.2%; inhibition of growth at 10 µM [26]: 26.8%
CN1CCN(c2nc(-c3ccncc3)nc3sc4c(c23)CCCCCC4)CC1	–	–	–	–	–	–	–	–	–	12.6	10.7	4.68	12	12	13.5	0.661	3.47	2.82	7.94	1.05	GI50 [21]: 9.33 µM; GI50 [22]: 8.13 µM; GI50 [24]: 5.13 µM
CN1CCN(c2nc(-c3ccccn3)nc3sc4c(c23)CCCCCC4)CC1	6.64	32.8	6.23	4.93	12.4	-1.34	13.8	14.1	-1.9	–	–	–	–	–	–	–	–	–	–	–	–
c1cc(-c2nc(N3CCOCC3)c3c4c(sc3n2)CCCCCC4)ccn1	1.53	38.7	-13.3	11.6	32.2	-9.82	19.5	23.2	4.06	–	–	–	–	–	–	–	–	–	–	–	inhibition of growth at 10 µM [25]: 24.1%
NNc1nc(-c2ccncc2)nc2sc3c(c12)CCCCCC3	-16.5	20.4	-13.7	5.88	12.1	-8.49	6.22	4.13	-17.8	–	–	–	–	–	–	–	–	–	–	–	inhibition of growth at 10 µM [25]: 15.7%
c1ccc(-c2nc(N3CCOCC3)c3c4c(sc3n2)CCCCCC4)nc1	–	–	–	–	–	–	–	–	–	4.9	11	2.69	9.33	5.89	4.47	0.617	2.29	–	2	1.66	GI50 [27]: 8.32 µM; GI50 [28]: 3.39 µM; GI50 [29]: 3.31 µM; GI50 [22]: 0.832 µM; GI50 [24]: 3.72 µM
Clc1nc(-c2ccncc2)nc2sc3c(c12)CCCCCC3	7.04	13.9	6.64	5.4	0.89	-3.44	–	2.69	0.85	–	–	–	–	–	–	–	–	–	–	–	inhibition of growth at 10 µM [25]: 21.4%
NNc1nc(-c2ccccn2)nc2sc3c(c12)CCCCCC3	–	–	–	–	–	–	–	–	–	10.5	6.61	3.98	30.9	12	5.01	3.55	0.575	3.98	3.16	1.86	GI50 [21]: 4.47 µM; GI50 [22]: 0.457 µM; GI50 [24]: 3.55 µM
O=c1[nH]c(-c2ccncc2)nc2sc3c(c12)CCCCCC3	–	–	–	–	–	–	–	–	–	–	> 100	> 100	–	> 100	–	> 100	> 100	> 100	> 100	> 100	GI50 [29]: > 100 µM; GI50 [21]: > 100 µM
Clc1nc(-c2ccccn2)nc2sc3c(c12)CCCCCC3	10.2	83.6	8.7	32.2	4.46	-2.34	–	15.5	5.35	–	–	–	–	–	–	–	–	–	–	–	inhibition of growth at 10 µM [25]: 33.7%
O=c1[nH]c(-c2ccccn2)nc2sc3c(c12)CCCCCC3	–	–	–	–	–	–	–	–	–	5.89	> 100	4.07	> 100	> 100	5.5	3.89	3.31	0.871	2.95	1.32	GI50 [21]: 2.14 µM; GI50 [22]: 0.955 µM; GI50 [24]: 1.38 µM
